Screens: PubChem, several laboratories
An excerpt weighted towards active compounds, which were near 4.8% of everything screened.
Calb FLC = affects C. albicans growth with fluconazole. C. albicans CaCi-2 (fluconazole-resistant clinical isolate) + fluconazole, Alamar Blue growth, 48 h. AID 1979. 300,000 compounds, 0.57% hits. growth inhibition, % (concentration not given with the values);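 active = growth inhibition above about 58% in most replicates, limit read from the data, passing the limit was not always enough; inconclusive = exactly half the replicates above a set limit; inactive = most replicates below a set limit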;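 note: all wells also contain fluconazole at 8 µg/ml as a sub-toxic cotreatment; 0% = median of DMSO wells and 100% = median of geldanamycin control wells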
NALP1 inh = NALP1 inhibition; 280,000 compounds, 0.61% hits; S. cerevisiae NALP1/ASC/caspase-1 growth, X-gal OD620, 72 h; inhibition, % at 10 µM; in the data active = inhibition mostly above about 24%, no sharp cut-off; inactive = mostly below about 32%
ATG4B inhibitor = inhibitors of human ATG4B cysteine protease; Q9Y4P1; ATG4B cleavage of LC3-PLA2, NBD-HPC fluorescence, 1 h; inhibition, % at 8.33 µM; 340,000 compounds, 0.51% hits; AID 504462; in the data active = inhibition above about 40%
ALR H2O2 inh = human ALR oxidase inhibition via reduced H2O2. inhibition, % (concentration not given with the values). purified ALR, DTT oxidation, H2O2 HRP-luminol luminescence. P55789. 290,000 compounds, 3.8% hits. AID 485317;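 active = mean replicate inhibition above about 79%, with every replicate also reaching it, limit read from the data; inconclusive = only one of the two criteria met; inactive = mean below limit and not every replicate reaching it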
Target sequence (P55789 whole entry, looked up): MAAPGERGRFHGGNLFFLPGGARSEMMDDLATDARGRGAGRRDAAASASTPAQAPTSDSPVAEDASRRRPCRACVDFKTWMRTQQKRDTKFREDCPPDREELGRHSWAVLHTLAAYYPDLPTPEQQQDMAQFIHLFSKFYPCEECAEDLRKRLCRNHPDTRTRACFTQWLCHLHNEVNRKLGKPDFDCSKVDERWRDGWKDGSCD
UCH37 DUB inh = inhibitors of human deubiquitinating enzyme UCH37; purified proteasome/UCH37, Ub-AMC cleavage fluorescence; inhibition, % (test concentration not listed); 330,000 compounds, 0.33% hits;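 active = mean inhibition over replicate wells above about 20%, limit read from the data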;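 note: 0% = compound-free wells with enzyme and 100% = wells lacking proteasome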
Target sequence (Q9Y5K5 whole entry, looked up): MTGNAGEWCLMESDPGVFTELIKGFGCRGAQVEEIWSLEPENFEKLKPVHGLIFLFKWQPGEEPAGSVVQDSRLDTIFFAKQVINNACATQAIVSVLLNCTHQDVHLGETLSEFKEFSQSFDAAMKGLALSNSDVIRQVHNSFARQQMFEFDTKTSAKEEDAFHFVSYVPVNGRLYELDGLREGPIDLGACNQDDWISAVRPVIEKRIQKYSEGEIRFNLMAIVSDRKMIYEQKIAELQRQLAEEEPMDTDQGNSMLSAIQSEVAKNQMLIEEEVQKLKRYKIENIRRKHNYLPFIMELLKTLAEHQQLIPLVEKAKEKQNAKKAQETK
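Assay system: Proteasome-bound UCH37. Buffer or medium: pH 7.4 Tris-HCl (50 mM) with ovalbumin, ATP-MgCl2, DTT. Incubation: 30 min preincubation with enzyme, 25 min cleavage at room temperature. Measured by: fluorescence, ex 355 nm, em 460 nm. Read-out basis: percent inhibition. Control set: wells without proteasome as full block, compound-free enzyme plus substrate as uninhibited.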
NALP3 yeast inh = blocks the NALP3 inflammasome reconstituted in yeast. Yeast reconstituted NLRP3/ASC/caspase-1, beta-gal luminescence, 24 h. inhibition, % at 10 µM. 330,000 compounds, 0.39% hits. AID 2825;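 active = inhibition of 50% or more; inactive = inhibition below 50%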;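 note: plate controls were induced DMSO wells for no effect and uninduced yeast grown without galactose for full effect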
An asterisk follows results filed as active; ? = inconclusive; nt = no result given.

SMILES | Calb FLC | NALP1 inh | ATG4B inhibitor | ALR H2O2 inh | UCH37 DUB inh | NALP3 yeast inh
COC(=O)NN=Cc1c(C)cc(C)cc1C | nt | nt | nt | nt | 2.0 | nt
Cc1noc(C)c1C(=O)Nc1ccccc1N1CCCC1 | nt | nt | -4.6 | 93.6* | -0.1 | 5.3
COc1ccc(C(C)=N/N=C2/NC(=O)CC(C(=O)O)S2)cc1F (centres undefined) | nt | nt | nt | nt | 8.9 | nt
CC(C)CCNC(=O)c1cccc(C(=O)NCCC(C)C)c1 | nt | 5.0 | -7.2 | 0.2 | -3.2 | 13.7
Cc1ccccc1C(=O)NCC(=O)NNC(=O)CCN1CCN(c2ccccc2)CC1 | 5.2 | 12.4 | 6.2 | 2.8 | 5.8 | 15.4
Cc1ccc(O)c(C=NNC(=O)CN2CCCC2)c1 | nt | nt | nt | nt | -32.3 | nt
COc1cc(NC(=O)CSc2ncnc3sc4c(c23)CCCC4)c(C(=O)O)cc1OC | 0.5 | 5.3 | 15.0 | 88.3* | 5.2 | -21.9
Cc1cccc(NC(=S)NNC(=O)c2ccc(Br)o2)c1 | -8.1 | 11.0 | 11.8 | 94.4* | 4.2 | 24.9
COc1ccc(C[C@H]2c3cc(O)c(OC)cc3CC[N+]2(C)[O-])cc1O (some centres undefined) | -11.2 | 23.8 | -11.1 | 95.2* | -33.7 | 13.2
O=[N+]([O-])c1ccccc1OCC(=NO)c1ccccc1 | nt | nt | nt | nt | 7.4 | nt
Cc1nc2ccc(-c3nc4cc(N)ccc4o3)cc2[nH]1 | 5.9 | 36.1 | -7.6 | 98.3* | -113.1 | 2.7
CCCNC(=O)C(=O)NN=Cc1ccc(OCc2ccccc2)cc1 | nt | nt | nt | nt | 1.8 | nt
CC12CCC(C(=O)NNc3ccccc3)(C(=O)C1=O)C2(C)C (centres undefined) | 14.4 | nt | -4.3 | 98.2* | 2.5 | 19.5
O=C(CSc1ncnc2ccccc12)c1cccs1 | -2.5 | 1.7 | 4.9 | 98.8* | 7.2 | 16.9
CN(C)c1ccc(/C=N/NC(=O)c2ccccc2)cc1 | 7.8 | 2.3 | -6.0 | nt | nt | 11.0
O=C(O)c1cccc(S(=O)(=O)Nc2ccc3c(c2)OCO3)c1 | -2.7 | -5.0 | 0.9 | -11.5 | 2.1 | 4.8
COC(=O)CSc1nc(SCc2ccc(C)cc2)nc2c1CCCC2 | 5.1 | 28.5 | -10.2 | -9.8 | 4.4 | 16.2
CCOc1ccc(-c2nc(CSc3nncs3)cs2)cc1OC | -2.2 | 36.8 | 14.8 | 94.4* | 1.9 | 36.1
O=C(CCCOc1ccc(Cl)cc1Cl)NN=Cc1ccccc1 | nt | nt | nt | nt | 3.3 | nt
COc1ccc(C(=O)NN=Cc2cn[nH]c2-c2ccc(OC)cc2OC)cc1 | nt | nt | nt | nt | -5.6 | nt
O=C(NN=Cc1c[nH]c2ccc(Br)cc12)c1ccn(Cc2ccc(Cl)cc2Cl)n1 | nt | nt | nt | nt | -1.4 | nt
COc1ccc(C2=CSC3=NCCN23)cc1OC | -30.1 | 6.9 | -0.3 | 95.9* | 0.5 | 3.6
CCc1ccc2[nH]c(=O)c(CN(Cc3ccco3)C(=S)NCC3CCCO3)cc2c1 (centres undefined) | 17.4 | 38.0* | -1.0 | 7.3 | 0.0 | 13.1
Oc1ccc(C=NNc2ccc(C(F)(F)F)cn2)cc1O | nt | nt | nt | nt | -13.4 | nt
CC1CCC(C(C)C)C(OC(=O)C[n+]2cc(-c3ccc(Cl)cc3)n3c2CCCCC3)C1 (centres undefined) | 95.0* | 11.7 | 25.0 | -2.7 | 6.9 | 7.5
SMILES | Calb FLC | NALP1 inh | ATG4B inhibitor | ALR H2O2 inh | UCH37 DUB inh | NALP3 yeast inh
CC1CCCCC1=NNC(=S)Nc1ccccc1 (centres undefined) | nt | nt | nt | nt | 0.2 | nt
Fc1ccc(NN=Cc2ccc(N3CCOCC3)cc2)c(F)c1 | nt | nt | nt | nt | -6.4 | nt
O=C(Nc1ccccc1)Nc1nnc(-c2ccccc2)o1 | 4.7 | 25.2* | -5.0 | -4.3 | 3.1 | 13.9
Cc1ccnc(NC(c2cccnc2)c2ccc3cccnc3c2O)c1 (centres undefined) | 89.6* | 20.8 | -1.6 | 3.7 | 1.0 | 12.7
Cn1c(=Nc2ccc(N3CCOCC3)cc2)ccc2ccccc21 | -7.5 | -2.2 | -12.2 | 99.2* | 3.8 | 16.7
C=CCNC(=S)Nc1ccc(N(C)C)cc1 | -0.7 | 5.9 | 23.5 | 99.0* | 3.9 | 12.8
CCOC(=O)c1ccc(NC(=O)CSc2nccn2C)cc1 | 6.7 | 9.4 | -16.5 | 98.8* | 4.2 | 18.5
Cc1ccc(NC(=O)CSc2nncc3ccccc23)cc1 | 0.2 | -12.5 | 0.6 | 99.1* | 9.5 | 43.4
CSc1ccccc1NC(=S)NN=Cc1cccn1Cc1ccc(F)cc1 | nt | nt | nt | nt | 6.8 | nt
CCSc1nnc(-c2ccncc2)o1 | -6.4 | 10.3 | 5.7 | 1.2 | 2.8 | 13.3
